Assay results reported in ChEMBL document CHEMBL1123208, “Quantitative structure-activity relationship of the mutagenicity of substituted N-nitroso-N-benzylmethylamines: possible implications for carcinogenicity” (J Med Chem, 1986).

Assays:
[1] = tested on: Salmonella typhimurium; experiment: compound was tested for mutagenicity against Salmonella tester strain TA 1535 with out hamster S9 mix (3 mg/plate) in cells at dose of 500 ug
[2] = Concentration in nmol/plate to induce 50 revertants/plate.; type: ADME
Outline: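 Ames plate incorporation, S. typhimurium TA 1535, Aroclor-induced male hamster liver S9; duplicate plates, 10-point range 1–1000 µg/plate; 37 °C, 48 h; revertants counted by hand tally. Potency index: concentration (nmol/plate) inducing 50 revertants/plate, taken from linear portion of dose–response curve.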

[3] = tested on: Salmonella typhimurium; experiment: compound was tested for mutagenicity against Salmonella tester strain TA 1535 with hamster S9 mix (3 mg/plate) in cells at dose of 500 ug
[4] = tested on: Salmonella typhimurium; experiment: Mutagenicity against Salmonella tester strain TA 1535 without hamster S9 mix (3 mg/plate) in cells.; type: functional, Salmonella enterica subsp. enterica serovar Typhimurium
[5] = tested on: Salmonella typhimurium; experiment: compound was tested for mutagenicity against Salmonella tester strain TA 1535 with out hamster S9 mix (3 mg/plate) in cells at dose of 50 ug; type: functional, Salmonella enterica subsp. enterica serovar Typhimurium
Outline: (§1)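 Plate incorporation assay in S. typhimurium TA 1535 without S9 activation. Compound in Me2SO, 1–1000 µg/plate, duplicate plates, mean revertants/plate; incubated 37 °C for 48 h, colonies hand-counted. Positive if two consecutive doses gave revertants more than twice the concurrent control mean.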

[6] = tested on: Salmonella typhimurium; experiment: compound was tested for mutagenicity against Salmonella tester strain TA 1535 with out hamster S9 mix (3 mg/plate) in cells at dose of 250 ug; type: functional, Salmonella enterica subsp. enterica serovar Typhimurium
Outline: as §1

[7] = tested on: Salmonella typhimurium; experiment: compound was tested for mutagenicity against Salmonella tester strain TA 1535 with out hamster S9 mix (3 mg/plate) in cells at dose of 5 ug; type: functional, Salmonella enterica subsp. enterica serovar Typhimurium
Outline: as §1

[8] = tested on: Salmonella typhimurium; experiment: compound was tested for mutagenicity against Salmonella tester strain TA 1535 with out hamster S9 mix (3 mg/plate) in cells at dose of 1000 ug; type: functional, Salmonella enterica subsp. enterica serovar Typhimurium
Outline: as §1

[9] = tested on: Salmonella typhimurium; experiment: compound was tested for mutagenicity against Salmonella tester strain TA 1535 with out hamster S9 mix (3 mg/plate) in cells.; type: functional, Salmonella enterica subsp. enterica serovar Typhimurium
Outline: as §1

[10] = tested on: Salmonella typhimurium; experiment: compound was tested for mutagenicity against Salmonella tester strain TA 1535 with hamster S9 mix (3 mg/plate) in cells at dose of 1 ug; type: functional, Salmonella enterica subsp. enterica serovar Typhimurium
Outline: as §1, with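 “with Aroclor-induced male hamster liver” for “without”, “(3 mg/plate).” for “activation.”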

[11] = tested on: Salmonella typhimurium; experiment: compound was tested for mutagenicity against Salmonella tester strain TA 1535 with hamster S9 mix (3 mg/plate) in cells at dose of 250 ug; type: functional, Salmonella enterica subsp. enterica serovar Typhimurium
Outline: as §1, with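 “with Aroclor-induced male hamster liver” for “without”, “(3 mg/plate).” for “activation.”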

[12] = tested on: Salmonella typhimurium; experiment: compound was tested for mutagenicity against Salmonella tester strain TA 1535 with out hamster S9 mix (3 mg/plate) in cells at dose of 500 ug; type: functional, Salmonella enterica subsp. enterica serovar Typhimurium
Outline: as §1

[13] = tested on: Salmonella typhimurium; experiment: compound was tested for mutagenicity against Salmonella tester strain TA 1535 with hamster S9 mix (3 mg/plate) in cells at dose of 25 ug; type: functional, Salmonella enterica subsp. enterica serovar Typhimurium
Outline: as §1, with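 “with Aroclor-induced male hamster liver” for “without”, “(3 mg/plate).” for “activation.”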

[14] = tested on: Salmonella typhimurium; experiment: compound was tested for mutagenicity against Salmonella tester strain TA 1535 with hamster S9 mix (3 mg/plate) in cells at dose of 50 ug; type: functional, Salmonella enterica subsp. enterica serovar Typhimurium
Outline: as §1, with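 “with Aroclor-induced male hamster liver” for “without”, “(3 mg/plate).” for “activation.”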

[15] = tested on: Salmonella typhimurium; experiment: compound was tested for mutagenicity against Salmonella tester strain TA 1535 with hamster S9 mix (3 mg/plate) in cells at dose of 1000 ug; type: functional, Salmonella enterica subsp. enterica serovar Typhimurium
Outline: as §1, with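 “with Aroclor-induced male hamster liver” for “without”, “(3 mg/plate).” for “activation.”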

[16] = tested on: Salmonella typhimurium; experiment: compound was tested for mutagenicity against Salmonella tester strain TA 1535 with hamster S9 mix (3 mg/plate) in cells at dose of 500 ug; type: functional, Salmonella enterica subsp. enterica serovar Typhimurium
Outline: as §1, with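 “with Aroclor-induced male hamster liver” for “without”, “(3 mg/plate).” for “activation.”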

[17] = tested on: Salmonella typhimurium; experiment: compound was tested for mutagenicity against Salmonella tester strain TA 1535 with out hamster S9 mix (3 mg/plate) in cells at dose of 2.5 ug; type: functional, Salmonella enterica subsp. enterica serovar Typhimurium
Outline: as §1

[18] = tested on: Salmonella typhimurium; experiment: compound was tested for mutagenicity against Salmonella tester strain TA 1535 with out hamster S9 mix (3 mg/plate) in cells at dose of 25 ug; type: functional, Salmonella enterica subsp. enterica serovar Typhimurium
Outline: as §1

[19] = tested on: Salmonella typhimurium; experiment: compound was tested for mutagenicity against Salmonella tester strain TA 1535 with hamster S9 mix (3 mg/plate) in cells at dose of 2.5 ug; type: functional, Salmonella enterica subsp. enterica serovar Typhimurium
Outline: as §1, with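 “with Aroclor-induced male hamster liver” for “without”, “(3 mg/plate).” for “activation.”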

[20] = tested on: Salmonella typhimurium; experiment: compound was tested for mutagenicity against Salmonella tester strain TA 1535 with hamster S9 mix (3 mg/plate) in cells.; type: functional, Salmonella enterica subsp. enterica serovar Typhimurium
Outline: as §1, with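 “with Aroclor-induced male hamster liver” for “without”, “(3 mg/plate).” for “activation.”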

[21] = tested on: Salmonella typhimurium; experiment: compound was tested for mutagenicity against Salmonella tester strain TA 1535 with hamster S9 mix (3 mg/plate) in cells at dose of 10 ug; type: functional, Salmonella enterica subsp. enterica serovar Typhimurium
Outline: as §1, with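 “with Aroclor-induced male hamster liver” for “without”, “(3 mg/plate).” for “activation.”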

[22] = tested on: Salmonella typhimurium; experiment: compound was tested for mutagenicity against Salmonella tester strain TA 1535 with out hamster S9 mix (3 mg/plate) in cells at dose of 10 ug; type: functional, Salmonella enterica subsp. enterica serovar Typhimurium
Outline: as §1

[23] = tested on: Salmonella typhimurium; experiment: compound was tested for mutagenicity against Salmonella tester strain TA 1535 with hamster S9 mix (3 mg/plate) in cells at dose of 100 ug; type: functional, Salmonella enterica subsp. enterica serovar Typhimurium
Outline: as §1, with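 “with Aroclor-induced male hamster liver” for “without”, “(3 mg/plate).” for “activation.”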

[24] = tested on: Salmonella typhimurium; experiment: compound was tested for mutagenicity against Salmonella tester strain TA 1535 with out hamster S9 mix (3 mg/plate) in cells at dose of 1 ug; type: functional, Salmonella enterica subsp. enterica serovar Typhimurium
Outline: as §1

[25] = tested on: Salmonella typhimurium; experiment: compound was tested for mutagenicity against Salmonella tester strain TA 1535 with hamster S9 mix (3 mg/plate) in cells. Activity expressed as no. of cells; type: functional, Salmonella enterica subsp. enterica serovar Typhimurium
Outline: as §1, with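 “with Aroclor-induced male hamster liver” for “without”, “(3 mg/plate).” for “activation.”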

[26] = tested on: Salmonella typhimurium; experiment: compound was tested for mutagenicity against Salmonella tester strain TA 1535 with hamster S9 mix (3 mg/plate) in cells at dose of 5 ug; type: functional, Salmonella enterica subsp. enterica serovar Typhimurium
Outline: as §1, with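 “with Aroclor-induced male hamster liver” for “without”, “(3 mg/plate).” for “activation.”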

[27] = tested on: Salmonella typhimurium; experiment: compound was tested for mutagenicity against Salmonella tester strain TA 1535 with out hamster S9 mix (3 mg/plate) in cells at dose of 100 ug; type: functional, Salmonella enterica subsp. enterica serovar Typhimurium
Outline: as §1

CN(Cc1cccc(C(F)(F)F)c1)N=O
No. of revertants per plate [1]: 18 | Log 1/C [2]: -1.961 | No. of revertants per plate [3]: 127 | Activity [4]: 21

CN(Cc1cccc(Cl)c1)N=O
No. of revertants per plate [1]: 15 | Log 1/C [2]: -1.512 | No. of revertants per plate [3]: 215 | Activity [4]: 17

COC(=O)c1ccc(CN(C)N=O)cc1
No. of revertants per plate [1]: 15 | No. of revertants per plate [3]: 18 | Activity [4]: 14

COc1cccc(CN(C)N=O)c1
No. of revertants per plate [1]: 18 | Log [2]: -1.886 (degrees C)-1 | No. of revertants per plate [3]: 145 | Activity [4]: 25

CN(Cc1cccc(Br)c1)N=O
No. of revertants per plate [1]: 11 | Log 1/C [2]: -1.552 | No. of revertants per plate [3]: 223 | Activity [4]: 11

Cc1cccc(CN(C)N=O)c1
No. of revertants per plate [1]: 14 | Log 1/C [2]: -3.039 | No. of revertants per plate [3]: 106 | Activity [4]: 16

CN(Cc1ccc(Br)cc1)N=O
No. of revertants per plate [5]: 10 | No. of revertants per plate [6]: 11 | No. of revertants per plate [7]: 21 | No. of revertants per plate [8]: 15 | Activity [9]: 14 | No. of revertants per plate [10]: 12 | Log 1/C [2]: -1.998 | No. of revertants per plate [11]: 155 | No. of revertants per plate [12]: 13 | No. of revertants per plate [13]: 21 | No. of revertants per plate [14]: 32 | No. of revertants per plate [15]: 201 | No. of revertants per plate [16]: 183 | No. of revertants per plate [17]: 13 | No. of revertants per plate [18]: 14 | No. of revertants per plate [19]: 12 | Activity [20]: 13 | No. of revertants per plate [21]: 14 | No. of revertants per plate [22]: 18 | No. of revertants per plate [23]: 64 | Activity [4]: 12 | No. of revertants per plate [24]: 14 | Activity [25]: 17 | No. of revertants per plate [26]: 15 | No. of revertants per plate [27]: 16

CN(Cc1cccc([N+](=O)[O-])c1)N=O
Log 1/C [2]: -1.796
